Screening data deposited in PubChem BioAssay by several laboratories.
The full list was thinned out, with hits kept by preference.
HSF1 inhib – HSF1 inhibitors in luciferase reporter cells, primary screen, cell-based, NIH3T3, luminescence | NIH3T3-HGL HSE-luciferase, MG132-induced, luminescence 8 h; hits give low values | activity change, negative = inhibition, % at 7.5 µM (by protocol) | 0.77% of 300,000 active;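 active = more than half of replicate wells show activity change below -50%, luminescence cut by over half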;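 also: luciferase reports HSF-1 transcriptional activity via heat shock element; 0% = median of DMSO wells and -100% = zero luminescence signal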
HSF-1 act – HSF-1 activators, primary screen, NIH3T3-HGL cells, MG132 stress, luminescence, single point. 1.7% of 300,000 active. NIH3T3-HGL HSF-1 luciferase reporter, 8 h; 100% = twice DMSO control signal. AID 504408, 2011. activation, % at 9 µM;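 active = mean replicate activation of at least 50% with a set share of replicates each reaching 50%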;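 also: 0% = median of the neutral control wells and 100% = twice that signal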
Lmaj promast – Leishmania major promastigote growth inhibition, primary screen; 9% of 200,000 active; inhibition, % at 10 µM; Leishmania major promastigotes, resazurin fluorescence viability; in the data active = inhibition above about 50%;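 also: promastigotes grown with compound for 44 hours at 28 °C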
Hsp70 act – Hsp70 transcriptional activators, primary screen, cell-based, HeLa, Hsp70 promoter luciferase, luminescence, 10 µM; HeLa Hsp70 promoter luciferase reporter; scaled: vehicle 0, proteasome-inhibitor control 100%; activation, % at 10 µM; 0.04% of 200,000 active; AID 1203, 2008;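 active = activation above the mean across all tested compounds plus 3 SD, cutoff set per campaign, cut at about 5.5% in these data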;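 also: 100% = MG132 at 30 µM as the positive control and 0% = DMSO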
T cruzi repl – inhibitors of intracellular T. cruzi growth, primary screen, luminescence, NIH3T3 host cells; T. cruzi beta-gal in NIH3T3, 90 h; inhibition, % (test concentration not listed); 1.4% of 300,000 active; AID 1885, 2009;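 active = mean inhibition across valid replicates above about 55%, limit read from the data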;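 also: signal also drops with host cell toxicity which is not excluded here; 0% = plate median of DMSO wells and 100% = zero luminescence signal; higher percent means less beta-gal luminescence so fewer parasites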
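Assay system: NIH/3T3 host cells with β-galactosidase reporter T. cruzi; input: 5,000 host fibroblasts per well; compound: single 50 nL compound addition per well in DMSO; timing: ≥90 h infection period, 3 h prior cell attachment; measured by: GalScreen β-gal luminescence, detergent lysis, 60 min; evaluation: percent inhibition of parasite-derived β-gal signal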
* hit, by the source's call; / = no result shown.

SMILES	HSF1 inhib	HSF-1 act	Lmaj promast	Hsp70 act	T cruzi repl
CC(=O)CC(=O)C1C(=O)N(C)C(=O)N(C)C1=O	-3	0	-2	0	-14
Cc1ccc(CCN2CC(C(=O)N3CCC4(CC3)OCCO4)CC2=O)cc1 (stereo unspecified)	-4	14	-1	0	5
Cc1cccc(-n2c(/C=C/c3ccc([N+](=O)[O-])o3)nc3ccccc3c2=O)c1	30	35	88*	0	46
COC(=O)N(C)c1ccc(C(O)(C(=O)OC)C(F)(F)F)cc1 (stereo unspecified)	0	13	87*	0	-9
N#CSCC(=O)N1c2ccccc2CCc2ccccc21	-11	-15	96*	0	17
CN1CCC(N(C)c2nc(-c3ccc([N+](=O)[O-])cc3)nc3ccccc23)CC1	4	12	100*	0	37
CC(=O)O[C@@]12CO[C@@H]1C[C@H](OC1OCC(O)C(O)C1O)[C@@]1(C)C(=O)[C@H](O)C3=C(C)[C@@H](OC(=O)[C@H](O)[C@@H](NC(=O)c4ccccc4)c4ccccc4)C[C@@](O)([C@@H](OC(=O)c4ccccc4)C12)C3(C)C (stereo partly specified)	-4	0	/	/	6
CCOC(=O)N(CC)c1ccc(C(O)(C(=O)OC)C(F)(F)F)cc1 (stereo unspecified)	2	-6	91*	0	-12
COc1ccc(C2=NCC(=O)N(CC(=O)NCc3ccco3)c3sc4c(c32)CCCC4)cc1	15	19	0	0	12
O=C1NC(=O)N(C2CCCCC2)C(=O)C1C1c2ccccc2C(=O)N1Cc1ccccc1 (stereo unspecified)	-3	7	-3	0	-18
COc1ccc(CN2CCCC(C(=O)c3ccc(Cl)cc3)C2)c(OC)c1 (stereo unspecified)	-11	-21	/	/	38
O=C(c1ccc(Cl)cc1)C1CCCN(Cc2cccc3cnccc23)C1 (stereo unspecified)	14	32	99*	0	48
Cc1cc(C)cc(N2C(=O)NC(=O)/C(=C\c3cc(C)n(C)c3C)C2=O)c1	3	10	1	0	-5
CCCCS(=O)(=O)N1CCN(C(=N)N[N+](=O)[O-])CC1	2	1	-3	0	1
CCc1cc2c(N3CCN(C)CC3)ncnc2s1	-1	3	73*	0	40
O=c1c2ccccc2nc(/C=C/c2ccc(O)c(O)c2)n1-c1ccccc1	14	16	/	/	-7
COc1ccc(OC)c(CNCCc2ccc(OC)c(OC)c2)c1	-9	-4	/	/	9
Cc1nc2ccccc2c(=O)n1-c1ccncc1	-4	-5	/	/	-3
O=C(NCC(c1cccnc1)N1CCN(c2ccccc2F)CC1)Oc1ccccc1 (stereo unspecified)	2	3	97*	-1	65*
O=c1[nH]c(=S)n(C2CC2)c(O)c1/C=N/Nc1ccccc1	12	3	89*	0	9
CCOC(=O)CC1=C(C(=O)OCC)C2(C(=O)N1CC(=O)OC)C(C#N)=C(N)Oc1ccccc12 (stereo unspecified)	8	-6	-4	0	-5
COc1cc(/C=N/NP(=S)(c2ccccc2)c2ccccc2)ccc1O	0	-3	81*	0	-17
COc1ccc(OCC(=O)N2CCN(C3CCC(c4ccccc4)CC3)CC2)cc1 (stereo unspecified)	-3	5	60*	0	29
CC(C)(O)[C@@H]1[C@H]2OC(=O)[C@@H]1[C@]1(O)C[C@H]3O[C@]34C(=O)O[C@H]2[C@]14C (tested in a mixture with another compound)	-5	-2	/	/	-25
S=C(NC1CCCCC1)N1CCC(c2cnc[nH]2)CC1	-7	-11	/	/	49
SMILES	HSF1 inhib	HSF-1 act	Lmaj promast	Hsp70 act	T cruzi repl
CCN1CCN(C(c2cccs2)C(C)NC(=O)Oc2ccccc2)CC1 (stereo unspecified)	-3	10	21	0	-25
Clc1ccc(CNC2CN3CCC2CC3)cc1 (stereo unspecified)	7	15	92*	0	3
CCC(C)n1c(O)c(/C=N/Nc2ccccc2)c(=O)[nH]c1=S (stereo unspecified)	-5	1	81*	0	-5
CC1CN(C)C(C)(C)CC1(O)c1ccccc1 (stereo unspecified)	-11	3	57*	0	6
CCN(CC)C(=O)c1ccc(NC(=O)CCCSc2ccccc2)cc1	-3	-3	-10	0	2
NCCc1nc2ccccc2s1	-7	-9	-6	0	-14
